In ChEMBL document CHEMBL2062504, “Diterpenoid alkaloids from the lateral root of Aconitum carmichaelii” (J Nat Prod, 2012):
Active and inactive are the calls of the source. The calls are words filed in the database; no cut-off is given here.

How the values were obtained:
Mus musculus = test: Analgesic activity in mouse assessed as reduction in acetic acid-induced writhing at 5 mg/kg, ip relative to vehicle-treated control; format: functional; set-up: scale not given: the % may be the effect or the level left; settings: route intraperitoneal
Outline: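 Mice dosed ip at 5 mg/kg, then given acetic acid to provoke writhing. Writhes were counted, and the value is the percent reduction in writhes compared with a blank control group, reported as mean ± deviation.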

PC-12 = test: Neuroprotective activity against serum starvation-induced cell death in rat PC12 cells assessed as cell viability at 10 uM incubated for 24 hrs prior to serum starvation measured after 24 hrs by MTT assay (reference value: 55.1+/-4.2%); format: functional; settings: read-out: Activity
Liver microsomes = test: Antioxidant activity in rat liver microsome assessed as inhibition of FeSO4-induced lipid peroxidation at 10 uM incubated for 15 mins prior to FeSO4-challenge measured after 15 mins by modified thiobarbituric acid method; format: functional
WB-F344 = test: Hepatoprotective activity against DL-galactosamine-induced cell death in rat WB-F344 cells at 10 uM incubated for 1 hr prior to DL-galactosamine-challenge measured after 24 hrs by MTT assay; format: functional, cell-based
[1] = system: Peritoneal macrophage cell; test: Antiinflammatory activity in mouse peritoneal macrophages assessed as inhibition of nitric oxide production at 10 uM; format: functional, cell-based
BGC-823 = test: Cytotoxicity against human BGC823 cells at 10 uM after 96 hrs by MTT assay; format: functional, cell-based
A549 = test: Cytotoxicity against human A549 cells at 10 uM after 96 hrs by MTT assay; format: functional, cell-based
MCF7 = test: Cytotoxicity against human MCF7 cells at 10 uM after 96 hrs by MTT assay; format: functional, cell-based
KETR3 = test: Cytotoxicity against human Ketr3 cells at 10 uM after 96 hrs by MTT assay; format: functional, cell-based
Bel-7402 = test: Cytotoxicity against human Bel7402 cells at 10 uM after 96 hrs by MTT assay; format: functional, cell-based
HCT-8 = test: Cytotoxicity against human HCT8 cells at 10 uM after 96 hrs by MTT assay; format: functional, cell-based

## COC[C@]12CN(C)C3[C@@H]4[C@H](OC)[C@H]1[C@@]3([C@@H](OC)C[C@H]2O)[C@]1(O)C[C@@]2(O)[C@H](OC(=O)c3ccccc3)[C@@H]1[C@]4(OC)[C@@H](O)[C@@H]2OC (stereo in doubt; 8)
Mus musculus
  Activity: 56%

## CCN1C[C@]2(COC)[C@H](O)C[C@H](OC)[C@]34C1[C@H]([C@H](OC)[C@H]23)[C@]1(O)[C@H]2[C@@H](OC(=O)c3ccccc3)[C@](O)(C[C@H]24)[C@@H](OC)[C@@H]1O
PC-12
  viability at 10 µM: 70.8%
Liver microsomes
  inhibition: inactive
WB-F344
  Activity: inactive
[1]
  inhibition: inactive
BGC-823
  Activity: inactive
A549
  Activity: inactive
MCF7
  Activity: inactive
KETR3
  Activity: inactive
Bel-7402
  Activity: inactive
HCT-8
  Activity: inactive

## COC[C@]12CN(C)C3[C@@H]4[C@H](OC)[C@H]1[C@@]3([C@@H](OC)C[C@H]2O)[C@]1(O)C[C@@]2(O)[C@H](OC(=O)c3ccccc3)[C@@H]1[C@]4(OC)[C@@H](O)[C@@H]2OC (stereo in doubt; 7)
Mus musculus
  Activity: 35%

## CCN1C[C@]2(COC)[C@H](O)C[C@H](OC)[C@]34C1[C@H]([C@H](OC)[C@H]23)[C@]1(OC(C)=O)[C@H]2[C@@H](OC(=O)c3ccccc3)[C@](O)(C[C@]24O)[C@@H](OC)[C@@H]1O
Liver microsomes
  inhibition: inactive
WB-F344
  Activity: inactive
[1]
  inhibition: inactive
BGC-823
  Activity: inactive
A549
  Activity: inactive
MCF7
  Activity: inactive
KETR3
  Activity: inactive
Bel-7402
  Activity: inactive
HCT-8
  Activity: inactive

## CCO[C@]12[C@H]3[C@@H](OC(=O)c4ccccc4)[C@H](C[C@H]3[C@@]34C5[C@@H]1[C@H](O)[C@@H]3[C@@](COC)(CC[C@@H]4OC)CN5CC)[C@@H](OC)[C@@H]2O
Liver microsomes
  inhibition: inactive
WB-F344
  Activity: inactive
[1]
  inhibition: inactive
BGC-823
  Activity: inactive
A549
  Activity: inactive
MCF7
  Activity: inactive
KETR3
  Activity: inactive
Bel-7402
  Activity: inactive
HCT-8
  Activity: inactive

## CCN1C[C@]2(COC)CC[C@H](O)[C@]34C1[C@H]([C@H](OC)[C@H]23)[C@]1(O)[C@H]2[C@@H](OC(=O)/C=C/c3ccccc3)[C@H](C[C@H]24)[C@@H](OC)[C@@H]1O
Liver microsomes
  inhibition: inactive
WB-F344
  Activity: inactive
[1]
  inhibition: inactive
BGC-823
  Activity: inactive
A549
  Activity: inactive
MCF7
  Activity: inactive
KETR3
  Activity: inactive
Bel-7402
  Activity: inactive
HCT-8
  Activity: inactive

## COC[C@]12CN(C)C3[C@@H]4[C@H](OC)[C@H]1[C@@]3([C@@H](OC)C[C@H]2OC(C)=O)[C@]1(O)C[C@@]2(O)[C@H](OC(=O)c3ccccc3)[C@@H]1[C@]4(OC)[C@@H](O)[C@@H]2OC
Liver microsomes
  inhibition: inactive
WB-F344
  Activity: inactive
[1]
  inhibition: inactive
BGC-823
  Activity: inactive
A549
  Activity: inactive
MCF7
  Activity: inactive
KETR3
  Activity: inactive
Bel-7402
  Activity: inactive
HCT-8
  Activity: inactive

## COC[C@]12CN(C)C3[C@@H]4[C@H](OC)[C@H]1[C@@]3([C@@H](OC)C[C@H]2O)[C@]1(O)C[C@@]2(O)[C@H](OC(=O)c3ccccc3)[C@@H]1[C@]4(O)[C@@H](O)[C@@H]2OC
Liver microsomes
  inhibition: inactive
WB-F344
  Activity: inactive
[1]
  inhibition: inactive
BGC-823
  Activity: inactive
A549
  Activity: inactive
MCF7
  Activity: inactive
KETR3
  Activity: inactive
Bel-7402
  Activity: inactive
HCT-8
  Activity: inactive

## CCN1C[C@]2(COC)CC[C@H](OC)[C@]34C1[C@H](C[C@H]23)[C@]1(O)[C@H]2[C@@H](OC(=O)c3ccccc3)[C@H](C[C@H]24)[C@@H](OC)[C@@H]1O
Liver microsomes
  inhibition: inactive
WB-F344
  Activity: inactive
[1]
  inhibition: inactive
BGC-823
  Activity: inactive
A549
  Activity: inactive
MCF7
  Activity: inactive
KETR3
  Activity: inactive
Bel-7402
  Activity: inactive
HCT-8
  Activity: inactive

## CCN1C[C@]2(COC)CC[C@H](OC)[C@]34C1[C@H]([C@H](O)[C@H]23)[C@]1(OC)[C@H]2[C@@H](OC(=O)c3ccccc3)[C@H](C[C@H]24)[C@@H](OC)[C@@H]1O
PC-12
  viability at 10 µM: 75.8%
Liver microsomes
  inhibition: inactive
WB-F344
  Activity: inactive
[1]
  inhibition: inactive
BGC-823
  Activity: inactive
A549
  Activity: inactive
MCF7
  Activity: inactive
KETR3
  Activity: inactive
Bel-7402
  Activity: inactive
HCT-8
  Activity: inactive

## COC[C@]12CN(C)C3[C@@H]4[C@H](OC)[C@H]1[C@@]3([C@@H](OC)C[C@H]2O)[C@@H]1C[C@@]2(O)[C@H](OC(=O)c3ccccc3)[C@@H]1[C@]4(OC(=O)c1ccccc1)[C@@H](O)[C@@H]2OC
PC-12
  viability at 10 µM: 74.7%
Liver microsomes
  inhibition: inactive
WB-F344
  Activity: inactive
[1]
  inhibition: inactive
BGC-823
  Activity: inactive
A549
  Activity: inactive
MCF7
  Activity: inactive
KETR3
  Activity: inactive
Bel-7402
  Activity: inactive
HCT-8
  Activity: inactive

## CCN1C[C@]2(COC)[C@H](O)C[C@H](OC)[C@]34C1[C@H]([C@H](OC)[C@H]23)[C@]1(OC)[C@H]2[C@@H](OC(=O)c3ccccc3)[C@](O)(C[C@]24O)[C@@H](OC)[C@@H]1O
Liver microsomes
  inhibition: inactive
WB-F344
  Activity: inactive
[1]
  inhibition: inactive
BGC-823
  Activity: inactive
A549
  Activity: inactive
MCF7
  Activity: inactive
KETR3
  Activity: inactive
Bel-7402
  Activity: inactive
HCT-8
  Activity: inactive

## COC[C@]12CN(C)C3[C@@H]4[C@H](OC)[C@H]1[C@@]3([C@@H](OC)C[C@H]2OC(C)=O)[C@@H]1C[C@@]2(O)[C@H](OC(=O)c3ccccc3)[C@@H]1[C@]4(O)[C@@H](OC(C)=O)[C@@H]2OC
Liver microsomes
  inhibition: inactive
WB-F344
  Activity: inactive
[1]
  inhibition: inactive
BGC-823
  Activity: inactive
A549
  Activity: inactive
MCF7
  Activity: inactive
KETR3
  Activity: inactive
Bel-7402
  Activity: inactive
HCT-8
  Activity: inactive

## COC[C@]12CN(C)C3[C@@H]4[C@H](OC)[C@H]1[C@@]3([C@@H](OC)C[C@H]2O)[C@@H]1C[C@@]2(O)[C@H](OC(=O)c3ccccc3)[C@@H]1[C@]4(O)[C@@H](OC(C)=O)[C@@H]2OC
Liver microsomes
  inhibition: inactive
WB-F344
  Activity: inactive
[1]
  inhibition: inactive
BGC-823
  Activity: inactive
A549
  Activity: inactive
MCF7
  Activity: inactive
KETR3
  Activity: inactive
Bel-7402
  Activity: inactive
HCT-8
  Activity: inactive
